Measured values as given in ChEMBL document CHEMBL3046809, “Plant tissue distribution and chemical inactivation of six carnation viruses” (Crop Prot, 2007).
Calls of active or inactive are those of the source. The rule behind the calls is not given here.

Key:
Type in all cases: functional, organism-based
[1] = system: Carnation Italian ringspot virus; test: Antiviral activity against Carnation Italian ringspot virus infected as compound-treated sap in Saponaria vaccaria at 3% incubated for 60 secs prior to inoculation measured after 6 weeks in green house conditions by non-isotopic molecular hybridisation assay
Summary of the method: (§1)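 Infected leaves ground in 30 mM phosphate buffer pH 7.0 with 0.5% PVP (1 g/5 ml) and clarified. Sap mixed 1:1 with chemical solution for 60 s; listed concentrations are final, after extract dilution. Buffer-only sap served as control. Treated sap rub-inoculated with carborundum onto three S. vaccaria cv. 'Pink Beauty' plants. Plants held in a greenhouse up to 6 weeks; infection scored by non-isotopic hybridisation.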

[2] = system: Carnation Italian ringspot virus; test: Antiviral activity against Carnation Italian ringspot virus infected compound-treated sap in Saponaria vaccaria at 7% incubated for 60 secs prior to inoculation measured after 6 weeks in green house conditions by non-isotopic molecular hybridisation assay; summary of the method: as §1
[3] = system: Carnation Italian ringspot virus; test: Antiviral activity against Carnation Italian ringspot virus infected as compound-treated sap in Saponaria vaccaria at 5% incubated for 60 secs prior to inoculation measured after 6 weeks in green house conditions by non-isotopic molecular hybridisation assay; summary of the method: as §1
Carnation ringspot virus [4] = test: Antiviral activity against Carnation ringspot virus infected compound-treated sap in Saponaria vaccaria at 7% incubated for 60 secs prior to inoculation measured after 6 weeks in green house conditions by non-isotopic molecular hybridisation assay; summary of the method: as §1
Carnation ringspot virus [5] = test: Antiviral activity against Carnation ringspot virus infected compound-treated sap in Saponaria vaccaria at 5% incubated for 60 secs prior to inoculation measured after 6 weeks in green house conditions by non-isotopic molecular hybridisation assay; summary of the method: as §1
Carnation ringspot virus [6] = test: Antiviral activity against Carnation ringspot virus infected compound-treated sap in Saponaria vaccaria at 3% incubated for 60 secs prior to inoculation measured after 6 weeks in green house conditions by non-isotopic molecular hybridisation assay; summary of the method: as §1
[7] = system: Carnation vein mottle virus; test: Antiviral activity against Carnation vein mottle virus infected compound-treated sap in Saponaria vaccaria at 7% incubated for 60 secs prior to inoculation measured after 6 weeks in green house conditions by non-isotopic molecular hybridisation assay; summary of the method: as §1
[8] = system: Carnation vein mottle virus; test: Antiviral activity against Carnation vein mottle virus infected compound-treated sap in Saponaria vaccaria at 5% incubated for 60 secs prior to inoculation measured after 6 weeks in green house conditions by non-isotopic molecular hybridisation assay; summary of the method: as §1
[9] = system: Carnation vein mottle virus; test: Antiviral activity against Carnation vein mottle virus infected compound-treated sap in Saponaria vaccaria at 3% incubated for 60 secs prior to inoculation measured after 6 weeks in green house conditions by non-isotopic molecular hybridisation assay; summary of the method: as §1
[10] = system: Carnation etched ring virus; test: Antiviral activity against Carnation etched ring virus infected compound-treated sap in Saponaria vaccaria at 3% incubated for 60 secs prior to inoculation measured after 6 weeks in green house conditions by non-isotopic molecular hybridisation assay; summary of the method: as §1
Carnation latent virus [11] = test: Antiviral activity against Carnation latent virus infected compound-treated sap in Saponaria vaccaria at 7% incubated for 60 secs prior to inoculation measured after 6 weeks in green house conditions by non-isotopic molecular hybridisation assay; summary of the method: as §1
Carnation latent virus [12] = test: Antiviral activity against Carnation latent virus infected compound-treated sap in Saponaria vaccaria at 5% incubated for 60 secs prior to inoculation measured after 6 weeks in green house conditions by non-isotopic molecular hybridisation assay; summary of the method: as §1
Carnation latent virus [13] = test: Antiviral activity against Carnation latent virus infected compound-treated sap in Saponaria vaccaria at 3% incubated for 60 secs prior to inoculation measured after 6 weeks in green house conditions by non-isotopic molecular hybridisation assay; summary of the method: as §1
[14] = system: Carnation etched ring virus; test: Antiviral activity against Carnation etched ring virus infected compound-treated sap in Saponaria vaccaria at 7% incubated for 60 secs prior to inoculation measured after 6 weeks in green house conditions by non-isotopic molecular hybridisation assay; summary of the method: as §1
[15] = system: Carnation etched ring virus; test: Antiviral activity against Carnation etched ring virus infected compound-treated sap in Saponaria vaccaria at 5% incubated for 60 secs prior to inoculation measured after 6 weeks in green house conditions by non-isotopic molecular hybridisation assay; summary of the method: as §1
Carnation mottle virus [16] = test: Antiviral activity against Carnation mottle virus infected compound-treated sap in Saponaria vaccaria at 7% incubated for 60 secs prior to inoculation measured after 6 weeks in green house conditions by non-isotopic molecular hybridisation assay; summary of the method: as §1
Carnation mottle virus [17] = test: Antiviral activity against Carnation mottle virus infected compound-treated sap in Saponaria vaccaria at 5% incubated for 60 secs prior to inoculation measured after 6 weeks in green house conditions by non-isotopic molecular hybridisation assay; summary of the method: as §1
Carnation mottle virus [18] = test: Antiviral activity against Carnation mottle virus infected compound-treated sap in Saponaria vaccaria at 3% incubated for 60 secs prior to inoculation measured after 6 weeks in green house conditions by non-isotopic molecular hybridisation assay; summary of the method: as §1

OCl
Activity [1]: inactive | Activity [2]: Active | Activity [3]: Active | Activity (Carnation ringspot virus [4]): Active | Activity (Carnation ringspot virus [5]): inactive | Activity (Carnation ringspot virus [6]): inactive | Activity [7]: Active | Activity [8]: Active | Activity [9]: Active | Activity [10]: Active | Activity (Carnation latent virus [11]): Active | Activity (Carnation latent virus [12]): Active | Activity (Carnation latent virus [13]): Active | Activity [14]: Active | Activity [15]: Active | Activity (Carnation mottle virus [16]): Active | Activity (Carnation mottle virus [17]): inactive | Activity (Carnation mottle virus [18]): inactive

O=P([O-])([O-])O.[Na+].[Na+]
Activity [3]: inactive | Activity (Carnation ringspot virus [5]): inactive | Activity [8]: Active | Activity (Carnation latent virus [12]): inactive | Activity [15]: inactive | Activity (Carnation mottle virus [17]): inactive
